Measurements from paper PMC10763047 (Chemical Science, 2023).

How the values were obtained:
p110α [1] = experiment: Western blot of p110α degradation in a panel of cell lines; type: cell-based; conditions: MCF7 and T47D cell lines
p110α [2] = biological target: p110α (Homo sapiens, UniProt P42336, E545K); experiment: Western blot of p110α degradation in MCF7 cells; type: cell-based; conditions: pretreatment before WJ112-14
Outline: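 MCF7 cells (p110α E545K) were exposed to test compound for 6 h, or 6 h and 24 h in some runs. Integrated PI3Kα western blot signals were normalised to α-tubulin and DMSO. SD came from biological triplicates at selected concentrations. Mechanistic runs used pretreatment with bortezomib, MLN4924 or TAK-243, a glutarimide-methylated CRBN-binding-dead analogue, and washout to follow p110α recovery.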

Chain of p110α (Homo sapiens, UniProt P42336, E545K) (P42336 whole entry E545K): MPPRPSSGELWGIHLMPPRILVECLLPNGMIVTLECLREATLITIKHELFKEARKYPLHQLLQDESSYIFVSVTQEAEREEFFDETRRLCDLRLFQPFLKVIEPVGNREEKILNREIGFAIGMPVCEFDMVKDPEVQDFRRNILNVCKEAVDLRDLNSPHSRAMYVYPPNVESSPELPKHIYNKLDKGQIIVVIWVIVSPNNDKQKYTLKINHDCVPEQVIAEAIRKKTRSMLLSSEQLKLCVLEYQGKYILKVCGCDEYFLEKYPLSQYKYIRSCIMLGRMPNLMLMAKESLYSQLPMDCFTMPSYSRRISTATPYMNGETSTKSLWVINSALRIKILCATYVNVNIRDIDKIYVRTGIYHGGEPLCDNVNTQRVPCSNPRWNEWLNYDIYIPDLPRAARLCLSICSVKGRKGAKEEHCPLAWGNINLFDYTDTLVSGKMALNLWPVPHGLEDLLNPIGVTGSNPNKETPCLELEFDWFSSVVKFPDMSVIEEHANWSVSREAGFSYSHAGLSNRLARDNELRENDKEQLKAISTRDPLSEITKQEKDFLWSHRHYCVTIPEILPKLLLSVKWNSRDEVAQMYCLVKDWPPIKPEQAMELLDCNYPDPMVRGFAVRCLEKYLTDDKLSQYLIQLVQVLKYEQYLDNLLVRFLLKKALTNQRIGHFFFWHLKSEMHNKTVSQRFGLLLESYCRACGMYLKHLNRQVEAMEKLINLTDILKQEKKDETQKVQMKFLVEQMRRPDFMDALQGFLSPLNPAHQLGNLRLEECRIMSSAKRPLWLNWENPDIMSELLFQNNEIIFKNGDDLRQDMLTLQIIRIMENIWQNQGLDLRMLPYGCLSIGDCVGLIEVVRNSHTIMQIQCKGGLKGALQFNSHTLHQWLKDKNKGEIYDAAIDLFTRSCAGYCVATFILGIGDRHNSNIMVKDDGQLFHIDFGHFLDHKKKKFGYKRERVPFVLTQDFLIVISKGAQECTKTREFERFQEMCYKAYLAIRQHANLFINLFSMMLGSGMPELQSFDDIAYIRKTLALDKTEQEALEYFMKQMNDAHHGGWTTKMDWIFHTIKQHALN
Chain of p110α (Homo sapiens, UniProt P42336, E545K) (P27986 whole entry partner): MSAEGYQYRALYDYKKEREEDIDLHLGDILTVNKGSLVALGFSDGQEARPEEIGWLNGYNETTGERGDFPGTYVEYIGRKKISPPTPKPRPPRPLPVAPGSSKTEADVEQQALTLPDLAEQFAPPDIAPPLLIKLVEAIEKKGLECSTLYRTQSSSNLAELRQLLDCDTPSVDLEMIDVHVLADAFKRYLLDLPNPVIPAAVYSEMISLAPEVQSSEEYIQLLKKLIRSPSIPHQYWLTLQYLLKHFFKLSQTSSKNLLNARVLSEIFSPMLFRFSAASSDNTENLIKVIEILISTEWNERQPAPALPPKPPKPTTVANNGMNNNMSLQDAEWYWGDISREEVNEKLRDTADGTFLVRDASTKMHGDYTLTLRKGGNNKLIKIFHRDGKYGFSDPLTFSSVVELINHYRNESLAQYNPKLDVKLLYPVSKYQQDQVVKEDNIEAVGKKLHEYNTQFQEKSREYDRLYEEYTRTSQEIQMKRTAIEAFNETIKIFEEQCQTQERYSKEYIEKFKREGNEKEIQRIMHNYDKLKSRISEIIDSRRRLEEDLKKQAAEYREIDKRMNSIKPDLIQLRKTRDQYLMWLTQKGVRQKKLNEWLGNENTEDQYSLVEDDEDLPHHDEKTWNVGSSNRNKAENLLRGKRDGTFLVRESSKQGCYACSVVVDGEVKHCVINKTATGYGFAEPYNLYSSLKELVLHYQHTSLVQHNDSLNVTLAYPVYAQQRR

Compound | p110α degradation (p110α [1]) | rescue of p110α from WJ112-14 degradation by pretreatment (p110α [2])
Cc1nc(-c2cn3c(n2)-c2ccc(-c4cnn(C(C)(C)C(N)=O)c4)cc2OCC3)n(C(C)C)n1 [taselisib] | inactive | –
CC(C)C[C@H](NC(=O)[C@H](Cc1ccccc1)NC(=O)c1cnccn1)B(O)O [bortezomib] | – | full rescue of p110α
NS(=O)(=O)OC[C@H]1C[C@@H](Nc2ccnc3cc(-c4cccc(SC(F)(F)F)c4)nn23)[C@H](O)[C@@H]1O [TAK-243] | – | full rescue of p110α
Nc1cccc2c1C(=O)N(C1CCC(=O)NC1=O)C2=O (centres unmarked) [pomalidomide] | – | rescue of p110α
NS(=O)(=O)OC[C@@H]1C[C@@H](n2ccc3c(N[C@H]4CCc5ccccc54)ncnc32)C[C@@H]1O [MLN4924] | – | full rescue of p110α
